{"source": "paper PMC11720871", "about": "(Results in chemistry, 2024)", "key": {"[1]": {"tested_on": "pregnant rats", "details": "high dose (500–600 times more than human dosage); cited from earlier work"}, "[2]": {"tested_on": "non-cancer human prostate epithelial cells", "details": "berberine 10–100 μM; cited from earlier work"}, "[3]": {"tested_on": "MDA-MB-231 cells", "details": "48 h of treatment; cited from earlier work"}, "[4]": {"tested_on": "BT549 cells", "details": "48 h of treatment; cited from earlier work"}, "[5]": {"tested_on": "prostate cancer PC3 cells", "details": "cited from earlier work"}, "[6]": {"tested_on": "human cervical cancer HeLa cells", "details": "cited from earlier work"}, "[7]": {"tested_on": "breast cancer MCF-7 cells", "details": "single agent; cited from earlier work"}, "[8]": {"tested_on": "MDA-MB-231 VIM RFP cells", "experiment": "CCK-8 viability assay, cancer cells", "assay_type": "cell-based, human", "details": "read-out: IC50 Cancer MDA-MB-231 VIM RFP", "in_short": "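MDA-MB-231 VIM RFP cells were grown in EMEM with 10% FBS, 0.01 mg ml−1 insulin, 10 μg ml−1 blasticidin S and 1% pen/strep at 37 °C, 5% CO2. Cells were seeded at 1.5 × 10^4 cells/well and exposed to 0–100 μM test compound, alone or with a fixed 50 μM BBC, for 24, 48 or 72 h. WST-8 (CCK-8) absorbance was read at 450 nm, and IC50 was taken from concentration–viability curves.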"}, "[9]": {"tested_on": "MCF-10A cells", "experiment": "CCK-8 viability assay, non-cancer cells", "assay_type": "cell-based, human", "details": "read-out: IC50 Non-cancer MCF-10A"}, "[10]": {"tested_on": "MDA-MB-231 VIM RFP cells", "experiment": "Cell cycle analysis by flow cytometry", "assay_type": "cell-based, human", "details": "complex 20 μM and/or BBC 50 μM, 24 h", "in_short": "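Cells were plated at 1 × 10^6 cells/mL in 6-well plates and treated 24 h with 20 μM complex and/or 50 μM BBC. They were washed in PBS, fixed in ice-cold 70% EtOH at 4 °C for 2 h, washed again and stained with DAPI. Flow cytometry read at 450/50 nm, and G1, S and G2 fractions were gated. Triplicate; mean + std. err.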"}, "[11]": {"tested_on": "p-MLKL in MDA-MB-231 VIM RFP cells", "experiment": "Western blot analysis of p-MLKL", "assay_type": "cell-based, human", "details": "complex 20 μM and/or BBC 50 μM, 24 h; relative to GAPDH", "in_short": "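Cells were plated at 1 × 10^6 cells/mL in 6-well plates and treated 24 h with 20 μM complex and/or 50 μM BBC. RIPA lysates were BCA-normalised, and equal protein was run on 10% SDS-PAGE (100 V, 2 h) and transferred to nitrocellulose (60 V, 90 min). After TBS blocking for 30 min, p-MLKL and GAPDH primaries were applied overnight at 4 °C, then Alexa Fluor Plus 488 secondary for 1 h at RT. Band densitometry was expressed relative to GAPDH.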"}, "[12]": {"tested_on": "Caspase 3/7 in MDA-MB-231 VIM RFP cells", "experiment": "Caspase-Glo 3/7 luminescence assay", "assay_type": "cell-based, human", "details": "complex 20 μM and/or BBC 50 μM, 24 h", "in_short": "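Cells were seeded at 1.5 × 10^4 cells/well and treated for 24 h with 20 μM complex and/or 50 μM BBC. Caspase-Glo 3/7 reagent was added and luminescence read. Mean ± SE, n = 3.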"}}, "note": "Like-named read-outs stand apart in the source and are kept apart here."}
{"smiles": "COc1ccc2cc3[n+](cc2c1OC)CCc1cc2c(cc1-3)OCO2", "note": "[berberine]", "values": [{"measurement": "Reproductive toxicity", "setting": "[1]", "result": "no significant reproductive toxicity"}, {"measurement": "Cytotoxic effect", "setting": "[2]", "result": "did not show a significant cytotoxic effect"}, {"measurement": "IC50", "setting": "[3]", "result": "18.525 ± 6.139", "unit": "µg/mL"}, {"measurement": "IC50", "setting": "[4]", "result": "16.575 ± 1.219", "unit": "µg/mL"}, {"measurement": "Cell cycle arrest", "setting": "[5]; 10 μM", "result": "induced G0/G1 cell cycle arrest"}, {"measurement": "Cell cycle arrest", "setting": "[5]; 50 μM", "result": "inhibited the cell cycle at G2/M phase"}, {"measurement": "Enhancement of toxicity of berberine when combined with cisplatin", "setting": "[6]; berberine 50 μg/mL combined with 5 μM of cisplatin", "result": "around 54%"}, {"measurement": "Cytotoxic effect", "setting": "[6]; dose of 50 μg/mL", "result": "significant cytotoxic effect"}, {"measurement": "IC50", "setting": "[7]", "result": "52.2 ± 1.59", "unit": "µM"}]}
{"smiles": "N.N.[Cl][Pt][Cl]", "note": "[Cisplatin]", "values": [{"measurement": "IC50", "setting": "[8]; 24 h incubation, CCK-8", "result": "28.1 ± 2.4", "unit": "µM"}, {"measurement": "IC50", "setting": "[8]; 48 h incubation, CCK-8", "result": "24.7 ± 2.6", "unit": "µM"}, {"measurement": "IC50", "setting": "[8]; 72 h incubation, CCK-8", "result": "22.2 ± 1.8", "unit": "µM"}, {"measurement": "IC50", "setting": "[9]; 24 h incubation, CCK-8", "result": "41.2 ± 1.9", "unit": "µM"}, {"measurement": "IC50", "setting": "[9]; 48 h incubation, CCK-8", "result": "34.2 ± 2.7", "unit": "µM"}, {"measurement": "IC50", "setting": "[7]", "result": "49.5 ± 1.62", "unit": "µM"}]}
{"smiles": "COc1ccc2cc3[n+](cc2c1OC)CCc1cc2c(cc1-3)OCO2", "note": "[Berberine chloride (BBC), berberine chloride]", "values": [{"measurement": "Fraction of cells in G2 phase", "setting": "[10]", "result": 33.8, "unit": "%"}, {"measurement": "IC50", "setting": "[8]; Homo sapiens, MDA-MB-231, 24 h", "result": "48.3 ± 2.4", "unit": "µM"}, {"measurement": "IC50", "setting": "[8]; Homo sapiens, MDA-MB-231, 48 h", "result": "31.8 ± 2.6", "unit": "µM"}, {"measurement": "IC50", "setting": "[8]; Homo sapiens, MDA-MB-231, 72 h", "result": "25.6 ± 1.9", "unit": "µM"}, {"measurement": "IC50", "setting": "[9]; Homo sapiens, MCF-10A, 24 h", "result": "> 100", "unit": "µM"}, {"measurement": "IC50", "setting": "[9]; Homo sapiens, MCF-10A, 48 h", "result": "> 100", "unit": "µM"}, {"measurement": "IC50", "setting": "[9]; Homo sapiens, MCF-10A, 72 h", "result": "92.3 ± 1.4", "unit": "µM"}, {"measurement": "p-MLKL level, western blot", "setting": "[11]", "result": "low level of p-MLKL"}, {"measurement": "Caspase 3/7 activity (luminescence)", "setting": "[12]", "result": "activation in caspase 3/7"}]}
